Data: paper PMC6286650 (EBioMedicine, 2018)

Experiments:
HVSMCs = assay type: cell-based, human; settings: 10 μM
C57 wild type mice = experiment: Isoproterenol-induced myocardial ischemia model in wild type mice; assay type: in vivo
Method in brief: (§1)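 Wild-type C57 or cre-lox transgelin knockout C57/BL6 mice, 24 per genotype, were split into normal, model and two treatment groups. Test compound was given orally at 10 mg/kg daily for one week; normal and model groups got saline. On day 5, isoproterenol 3 mg/kg i.p. was given (saline for normal group). After day 7, mice were anaesthetized with chloral hydrate for a three-needle-electrode ECG on a 40–42 °C pad.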

[1] = system: isolated myocardial tissue; experiment: Stimulation of isolated myocardial tissue
actin [2] = experiment: Multi-angle light scattering of actin aggregation; assay type: biochemical; settings: in presence of transgelin
actin [3] = assay type: biochemical; settings: actin/transgelin plus compound
transgelin (−/−) mice = experiment: Isoproterenol-induced myocardial ischemia model in transgelin; assay type: in vivo; settings: 10 mg/kg
Method in brief: as §1

CASMCs = experiment: Cell contraction and F-actin formation in CASMCs; assay type: cell-based; settings: 10 μM
Method in brief: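 Coronary artery smooth muscle cells came from primary culture in DMEM with 10% foetal bovine serum. They were treated with test compound at 10 μM, and relative cell length and F-actin formation were assessed against untreated control.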

F-actin [4] = experiment: F-actin features in cells; assay type: cell-based, human; settings: versus control group
F-actin [5] = experiment: F-actin fluorescence under actin inhibitor; assay type: cell-based
actin [6] = experiment: Hypoxia-induced actin degradation, fluorescence intensity; assay type: cell-based; settings: hypoxic group 264
transgelin = transgelin (Homo sapiens, UniProt Q01995); experiment: Biacore; settings: Biacore binding to transgelin, 25 °C, CM5 chip, NA = no activity
Chain of transgelin (Q01995 whole entry): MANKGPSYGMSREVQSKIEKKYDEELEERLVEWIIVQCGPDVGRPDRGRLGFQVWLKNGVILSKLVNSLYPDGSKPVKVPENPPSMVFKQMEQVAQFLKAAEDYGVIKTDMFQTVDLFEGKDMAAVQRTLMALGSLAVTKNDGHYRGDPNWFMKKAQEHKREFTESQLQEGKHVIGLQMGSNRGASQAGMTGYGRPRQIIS
Method in brief: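 CM5 chip at 25 °C with PBS-EP running buffer. Transgelin was amine-coupled by EDC/NHS, the same way as actin (0.4 mg/mL in 10 mM phosphate pH 7.4, 12 min, then 1 M ethanolamine pH 8.5; about 4000 RU). Test compound was run over protein and blank channels at 0–25 uM at 20 μL/min. Association 3 min, dissociation 300 s; regeneration with 10 mM glycine-HCl pH 2.5.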

transgelin and actin = assay type: binding; settings: disregarding the effect of SAA
[7] = isoproterenol-treated model group, ISO 3 mg/kg i.p.

O=C(/C=C/c1ccc(O)c(O)c1/C=C/c1ccc(O)c(O)c1)O[C@H](Cc1ccc(O)c(O)c1)C(=O)O [SAA, salvianolic acid A]
Co-localization of transgelin and actin (HVSMCs; control approximately 57%): 78% | Average length of VSMCs (HVSMCs; control approximately 90 μm): ~80 μm | Heart infarction ratio (C57 wild type mice; 10 mg/kg oral daily for 7 days, wild type MI mice 11.2%): 4% | Stimulation effect on isolated myocardial tissue [1]: no stimulation effect | Polymerization (aggregation) of actin (actin [2]): further enhanced | Actin polymerization (actin [3]): marked increase in actin polymerization | CK, CK-MB, AST and LDH levels relative to transgelin (−/−) MI model group (transgelin (−/−) mice): not significantly changed | Therapeutic effect on myocardial ischemia (transgelin (−/−) mice): no therapeutic effect | Relative length of CASMCs (CASMCs): declined | F-actin area, F-actin percentage area, total F-actin length and average F-actin length (F-actin [4]): increased | F-actin fluorescence intensity (F-actin [5]; co-treatment with vincristine, vincristine alone 139): 373 | Actin fluorescence intensity (actin [6]): 453 | Kd (transgelin): 7.11 µM | Protein binding signal of transgelin and actin when SAA was added (transgelin and actin): 1.3 times

CC[C@]1(O)C[C@H]2CN(CCc3c([nH]c4ccccc34)[C@@](C(=O)OC)(c3cc4c(cc3OC)N(C=O)[C@H]3[C@@](O)(C(=O)OC)[C@H](OC(C)=O)[C@]5(CC)C=CCN6CC[C@]43[C@@H]65)C2)C1 [vincristine, reference compound]
F-actin fluorescence intensity (F-actin [5]; vincristine alone, control 395): 139

CC(C)NCC(O)c1ccc(O)c(O)c1 (stereo not shown) [isoproterenol]
Serum AST level compared to normal group (C57 wild type mice; [7]): 237% ± 19% | Serum CK level compared to normal group (C57 wild type mice; [7]): 166% ± 14% | Serum CK-MB level compared to normal group (C57 wild type mice; [7]): 165% ± 24% | Serum LDH level compared to normal group (C57 wild type mice; [7]): 174% ± 14%
